# An excerpt weighted towards active compounds, which were near 2% of everything screened.
# CAL PDZ FP-1: CAL PDZ peptide-binding inhibitors, primary screen, biochemical, fluorescence polarization, Cer-tagged CAL PDZ, HTS; actives 0.02% (n = 330,000); inhibition, % at 20 µM; purified CAL PDZ, TMR-peptide fluorescence polarization, 1 h;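 active means highest replicate inhibition of at least 40%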;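 further: plate controls were DMSO neutral control wells for no effect and unlabeled competitor peptide control wells for full effect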
#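 Control set: unlabelled peptide and DMSO controls / Material: purified CerCALP PDZ construct / Timing: 1 h incubation at room temperature before polarization reading / Doses: 20 µM, one dose / Detection: fluorescence polarization (mP)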
# dFosB act-1: activators of delta FosB homodimer, primary screen, biochemical, fluorescence polarization, TAMRA-CDK5 oligo, single point; Protein FosB (Mus musculus), P13346; purified delta FosB; percent of positive-control signal above neutral wells; activation, % at 25 µM; actives 0.99% (n = 340,000); AID 493131, 2011;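 active means mean activation above about 17%, with every replicate also reaching it, limit read from the data, passing the limit was not always enough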
# CAL PDZ FP-2: untagged CAL PDZ binding inhibitors, primary screen, biochemical, fluorescence polarization, HTS. inhibition, % at 24.9 µM. Golgi-associated PDZ and coiled-coil motif-containing protein (Homo sapiens), Q9HD26. purified CAL PDZ, TMR-peptide fluorescence polarization, 1 h. AID 602252, 2012. actives 0.92% (n = 300,000);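 active means mean inhibition of at least 30% with at least half of replicates also reaching 30%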;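 further: 0% = DMSO neutral control and 100% = excess unlabeled competitor peptide PRC23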
# PKA-R2B act: activators of PKA-R2B holoenzyme, primary screen, biochemical, fluorescence polarization, Cy5-IP20, human. actives 0.079% (n = 340,000). PKA-R2B holoenzyme dissociation; R2B truncated from residue 108, S112A mutant; 0% DMSO only, 100% 113 µM cGMP. cAMP-dependent protein kinase catalytic subunit beta (Homo sapiens) + cAMP-dependent …. activation, % at 11.4 µM;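 active means activation above a cutoff set at the mean over all compounds plus 3 SD, cut at about 18% in these data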;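 further: higher means more holoenzyme dissociation and a rise in polarization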
# Target sequence (P31323 whole entry, looked up, other chains not shown, the tested form may be a part): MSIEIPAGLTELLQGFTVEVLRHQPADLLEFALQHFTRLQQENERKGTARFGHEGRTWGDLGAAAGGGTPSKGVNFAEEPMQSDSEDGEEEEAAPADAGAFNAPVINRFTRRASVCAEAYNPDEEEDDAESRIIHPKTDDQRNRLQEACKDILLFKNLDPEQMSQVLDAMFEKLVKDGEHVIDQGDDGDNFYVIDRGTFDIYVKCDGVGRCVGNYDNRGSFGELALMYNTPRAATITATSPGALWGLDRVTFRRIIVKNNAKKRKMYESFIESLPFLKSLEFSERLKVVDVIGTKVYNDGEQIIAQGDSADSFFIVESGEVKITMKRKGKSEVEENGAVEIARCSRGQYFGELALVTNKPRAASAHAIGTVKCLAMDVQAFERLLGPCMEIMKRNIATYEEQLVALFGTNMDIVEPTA
# PKA-R1A activ: activators of PKA-R1A holoenzyme, primary screen, biochemical, fluorescence polarization, Cy5-IP20, bovine R1A, mouse PKAc | PKA-R1A dissociation; scaled: DMSO 0%, 113 µM cGMP 100% | activation, % at 11.4 µM | actives 0.083% (n = 340,000) | AID 504707, 2011;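 active means percent activation above the mean of all tested compounds plus 3 SD, cut at about 19% in these data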;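 further: higher means more PKAc released from R1A so a rise in polarization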
# NTR1 ag: agonists of human NTR1, primary screen, imaging, U2OS cells, beta-arrestin-GFP, high content. Neurotensin receptor type 1 (Homo sapiens), P30989. NTR1-U2OS beta-arrestin-GFP spot imaging, agonist mode. activation, % at 20 µM. actives 0.17% (n = 330,000). AID 493036, 2011;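 active means activation at or above 40% of the spot to cytoplasm intensity ratio, with at least 20 cells analyzed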;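 further: 0% = DMSO without peptide and 100% = 100 nM NTR1 peptide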
# dFosB act-2: activators of mouse delta FosB DNA binding, confirmation, biochemical, fluorescence polarization, TAMRA-CDK5 oligo, cherry-picked samples. shares compounds with dFosB act-1. purified delta FosB; normalised: neutral wells 0, positive control 100. activation, % at 24.9 µM. 2,400 tested, under 10 active. AID 588690, 2011;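 active means highest replicate activation at or above 34% and every replicate reaching that threshold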;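 further: higher polarization means more probe DNA bound by delta FosB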
# Numbers without * were called inactive; . = no result given.
SMILES,CAL PDZ FP-1,dFosB act-1,CAL PDZ FP-2,PKA-R2B act,PKA-R1A activ,NTR1 ag,dFosB act-2
O=C(/C=C/c1ccc2c(c1)OCO2)Nc1nc2ccc(F)cc2s1,-2,30*,.,-5,-13,0,3
O=C(COc1ccccc1F)Nc1ccccc1C(=O)NC1CC1,-2,2,-2,11,-11,-1,.
Cc1[nH]n(-c2ccccc2)c(=O)c1C(C[N+](=O)[O-])c1ccccc1Cl (centres undefined),-1,-6,0,-9,-7,2,.
O=C(c1cccc(NS(=O)(=O)c2ccccc2)c1)N1CCCCC1,-1,-16,-1,7,8,0,.
O=C(OCC(=O)c1c[nH]c2ccccc12)c1ccc(F)c(S(=O)(=O)N2CCOCC2)c1,.,.,.,-8,-4,.,.
COc1ccc2cc(C#N)c(SCC(=O)NNC(=O)Cc3ccccc3)nc2c1,-2,68*,-4,2,-5,2,1
Cc1ccc(NC(=O)CSc2nnc(NC(=O)C3CC3)s2)cc1C,-2,8,-4,5,-4,2,.
CCCCn1c(N)c(-c2nc3ccccc3s2)c2c([N+](=O)[O-])nn(CC)c(=O)c21,1,0,-6,2,2,19,.
COc1ccc([C@H]2CN(CCc3ccccc3)C(=O)[C@@H]2CC(=O)Nc2ccccc2)cc1,.,.,.,5,-11,.,.
O=C(CCC(=O)NNC(=O)COc1ccc(Br)cc1Br)NCc1ccccc1,0,34*,1,.,.,0,3
O=C(COC(=O)/C=C/c1cccc(Br)c1)NCc1cccs1,0,46*,5,-18,0,0,3
CCN(CC)CCN(C(=O)c1ccc2ccccc2c1)c1nc2ccc(OC)cc2s1,-3,26*,1,9,-6,1,4
C[C@H](CO)N1C[C@H](C)[C@@H](CN(C)CC2CC2)OCc2cnnn2CCCC1=O,.,.,.,-6,-16,.,.
COCc1cc(C)nc(SCc2ccc([N+](=O)[O-])cc2)c1C#N,1,6,.,-11,-9,3,.
c1nc(NCc2ccc3c(c2)OCO3)c2cc(-c3ccc4c(c3)OCCO4)ccc2n1,-2,39*,-5,8,-6,1,3
CN(C)CCSc1nc(N)c2c3c(sc2n1)CN(C)CC3,0,25*,-2,11,4,1,2
Cc1ccc2nc(N(CCCN(C)C)C(=O)c3ccc4c(c3)CCCC4)sc2c1,-3,1,-3,-6,-4,16,.
O=C(Cn1nnc(-c2ccccc2)n1)NNC(=O)c1ccc(Br)cc1,.,36*,-1,-13,-11,2,2
CC(=O)c1ccc(NC(=O)CSc2nnc(NC(=O)c3ccco3)s2)cc1,13,28*,-1,9,6,0,0
COc1ccc(CCn2c(SCC(=O)Nc3cc(C)on3)nc3ccsc3c2=O)cc1OC,-1,23*,.,-11,-6,1,4
CCNc1nc(Cl)nc(-c2cn(-c3ccccc3)c3ccccc23)n1,-1,22*,-2,-5,8,9,3

# Source: PubChem BioAssay
